Reference: ChEMBL document CHEMBL1649302, “New small-molecule inhibitor class targeting human immunodeficiency virus type 1 virion maturation” (Antimicrob Agents Chemother, 2009)

How the values were obtained:
[1] = system: Human immunodeficiency virus 1; assay: Antiviral activity against wild type HIV1 infected in human HeLa cells assessed as decrease in viral infection after 72 hrs by beta-galactosidase reporter gene assay; assay type: functional, organism-based; conditions: Human immunodeficiency virus 1, HeLa
In short: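 HeLa CD4 LTR/β-Gal cells (1 × 10⁴/well, DMEM + 10% FBS) were pretreated with half-log compound dilutions. They were then infected at MOI 0.03 with single-cycle NL4-3 ΔEnv reporter virus pseudotyped with envelope from HEK 293 cotransfection. EC50 was the concentration halving β-galactosidase activity versus infected untreated cells. Values are mean ± SD or representative of three experiments.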

[2] = system: Human immunodeficiency virus 1; assay: Antiviral activity against HIV1 harboring spacer peptide A1V mutant protein infected in human HeLa cells assessed as decrease in viral infection after […] by beta-galactosidase reporter gene assay; assay type: functional, organism-based; conditions: Human immunodeficiency virus 1, HeLa
In short: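 MT-2 cells were infected for 2 h with wild-type NL4-3 or recombinant NL4-3 carrying CA I201V or SP1 A1V. They were then cocultured with HeLa CD4 LTR/beta-Gal indicator cells in serially diluted compound. Beta-gal reporter was read after 4 days. EC50s are means ± SD of 3–6 experiments. Fold change is mutant EC50 divided by wild-type EC50.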

[3] = system: Human immunodeficiency virus 1; assay: Antiviral activity HIV1 92BR014 infected in human PBMC after 7 days by scintillation counting; assay type: functional, organism-based; conditions: Human immunodeficiency virus 1, 92BR014, 168 h
In short: (§1)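 Fresh PBMCs from HIV/HBV-seronegative donors were PHA-stimulated (4 μg/ml, 48–72 h) and kept with IL-2 (20 U/ml), with at least two donors pooled. Cells were seeded at 5 × 10⁴/well and infected (final MOI ≅0.1) with nine compound concentrations in triplicate wells. After 7 days, reverse transcriptase activity was measured in cell-free supernatant.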

[4] = system: Human immunodeficiency virus 1; assay: Antiviral activity HIV1 93BR023 infected in human PBMC after 7 days by scintillation counting; assay type: functional, organism-based; conditions: Human immunodeficiency virus 1, 93BR023, 168 h; in short: as §1
[5] = Therapeutic index, ratio of CC50 for human PBMC to EC50 for HIV1 92TH014 infected in human PBMC; conditions: read-out: TI
In short: (§2)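 PHA-stimulated (4 μg/ml, 48 to 72 h) PBMCs pooled from at least two seronegative donors, kept with 20 U/ml IL-2, plated at 5 × 10⁴ cells/well. Infected with clinical isolate (final MOI ≅0.1) alongside nine compound concentrations in triplicate wells, 7 days. Supernatant reverse transcriptase activity measured. TI is mean PBMC CC50 divided by mean EC50.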

[6] = system: Human immunodeficiency virus 1; assay: Antiviral activity against HIV1 3B infected in human MT2 cells assessed as protection against virus-induced cytopathogenicity after 6 days by XTT assay; assay type: functional, organism-based; conditions: Human immunodeficiency virus 1, 3B, MT2, 144 h
In short: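 Host cells were infected with NL4-3 or IIIB (MOI 0.08) or RF (MOI 0.025–0.819) and seeded at 2 × 10⁴/well onto half-log compound dilutions. After 6 days, XTT/PMS was added for 4 h and formazan was read at 450 nm. EC50 was the concentration giving 50% of the formazan of uninfected, compound-free cells.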

[7] = system: Human immunodeficiency virus 1; assay: Antiviral activity HIV1 92HT594 infected in human PBMC after 7 days by scintillation counting; assay type: functional, organism-based; conditions: Human immunodeficiency virus 1, 92HT594, 168 h
In short: (§3)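 PBMCs came from buffy coats pooled from 3–4 seronegative donors, were PHA-stimulated (1.5 μg/ml, 3 days) and frozen. Thawed cells were infected 1 h at 37°C with virus input set by TCID50, then pelleted and resuspended in IL-2 (10 ng/ml). They were plated at 4 × 10⁵ cells/ml onto compounds for 7 days at 37°C. Supernatant RT activity was measured by Quan-T-RT scintillation assay.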

[8] = Therapeutic index, ratio of CC50 for human MT2 cells to EC50 for HIV1 NL4-3 infected in human MT2 cells; assay type: cell-based; conditions: read-out: TI
In short: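 TI was the mean CC50 (XTT, uninfected MT-2) divided by the mean EC50, determined for each cell line in each experiment.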

[9] = Therapeutic index, ratio of CC50 for human PBMC to EC50 for HIV1 93BR021 infected in human PBMC; conditions: read-out: TI; in short: as §2
[10] = system: Human immunodeficiency virus 1; assay: Antiviral activity HIV1 92HT596 infected in human PBMC after 7 days by scintillation counting; assay type: functional, organism-based; conditions: Human immunodeficiency virus 1, 92HT596, 168 h; in short: as §3
[11] = Therapeutic index, ratio of CC50 for human PBMC to EC50 for HIV1 92US076 infected in human PBMC; conditions: read-out: TI; in short: as §2
[12] = system: Human immunodeficiency virus 1; assay: Antiviral activity HIV1 92BR026 infected in human PBMC after 7 days by scintillation counting; assay type: functional, organism-based; conditions: Human immunodeficiency virus 1, 92BR026, 168 h
[13] = system: Human immunodeficiency virus 1; assay: Antiviral activity HIV1 98IN022 infected in human PBMC after 7 days by scintillation counting; assay type: functional, organism-based; conditions: Human immunodeficiency virus 1, 98IN022, 168 h; in short: as §3

In the case of `CC(C)(C)c1ccc(C(Cn2cccc(C(F)(F)F)c2=O)NC2Cc3ccccc3C2)cc1` (stereo not drawn), the EC50 [1] is reported as 206 nM, the EC50 [2] is reported as > 3200 nM and the EC50 [3] is reported as 7000 nM. For the same molecule, the EC50 [4] was > 17000 nM, the selectivity ratio [5] was < 1 and the EC50 [6] was 17 nM. For the same molecule, the EC50 [7] was 1100 nM, the selectivity ratio [8] was 53 and the selectivity ratio [9] was 425. The EC50 [10] was 320 nM, the selectivity ratio [11] was 2430 and the EC50 [12] was > 17000 nM. The EC50 [13] was 1300 nM.
